UPR CHOP act: activators of apoptotic CHOP UPR arm, primary screen, cell-based, CHO-CHOP luciferase reporter, luminescence, uHTS; UPR activation; percent of tunicamycin response over DMSO baseline; activation, % at 10 µM; hit rate 0.34% among 330,000;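 active means at 10 µM dose, activation of 40% or more, normalized to positive control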;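 further: 100% = tunicamycin at 10 µg/mL and 0% = DMSO alone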
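Test system: CHO CHOP reporter cells. Input: 500 CHO-CHOP cells per well. Medium: F12 with 10% FBS. Technique: luciferase luminescence. Measure: percent activation relative to tunicamycin control. Dosing: 10 µM compound, 0.5% DMSO. Timing: 16-18 h cell attachment, then 6 h compound exposure, 37 °C.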
MPTP inh: mitochondrial permeability transition pore inhibitors, primary screen, biochemical, isolated mouse mitochondria, absorbance. Ca2+ swelling absorbance, 30 min. inhibition, % at 10 µM. hit rate 1.4% among 360,000. AID 602449, 2012;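 active means inhibition of 50% or more, scaled per plate between neutral and stimulator controls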;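 further: 0% = DMSO wells given calcium and 100% = 1 mM EGTA wells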
GRIN3A LBD mod: binders of NR3A ligand-binding domain, primary screen, biophysical, differential scanning fluorimetry, uHTS | NR3A LBD differential scanning fluorimetry, Tm shift; 0% = protein alone, 100% = glycine-bound protein | Tm shift relative to glycine control, % at 25 µM | hit rate 2.5% among 340,000 | AID 1259313, 2017;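 active means melting temperature shift of at least 10% of the positive control shift, at one fixed dose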
aDG glyco up: activators of alpha-DG glycosylation, primary screen, uHTS, Pro5-aDG cells, AlphaScreen; alpha-DG glycosylation AlphaScreen (IIH6); 0% Pro5, 100% B10-LARGE cell signal; AID 624168, 2012; hit rate 0.22% among 360,000; activation, % at 10 µM;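 active means activation of at least 8% versus controls, or a plate z-score of at least 8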;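 further: Pro5 are CHO cells carrying HIG-tagged alpha-DG that lacks glycosylation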
UPR XBP1 act: activators of adaptive XBP1 UPR arm, primary screen, cell-based, CHO-XBP1 luciferase reporter, luminescence, uHTS; IRE1-XBP1 UPR activation; percent of tunicamycin response, DMSO as zero; activation, % at 20 µM; hit rate 0.33% among 330,000; AID 463104, 2010;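 active means versus positive control, 20 µM dose yields 30% or more activation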;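 further: 100% = tunicamycin at 10 µg/mL and 0% = DMSO only wells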
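Test system: CHO-XBP1 luciferase reporter cells | Buffer or medium: Serum-containing F12 medium, 10% FBS | Schedule: 6 h compound exposure at 37 °C, 5% CO2 | Detection: Steady-Glo luciferase glow luminescence, 10 min after reagent addition | Read-out basis: Activation, % of tunicamycin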
CHOP inhibitor: inhibitors of CHOP promoter induction, primary screen, cell-based, unfolded protein response, luciferase reporter; CHO-K1 CHOP-promoter luciferase, tunicamycin-induced, 15-18 h; inhibition, % at 10 µM; hit rate 3.8% among 220,000; AID 2732, 2010;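 active means compounds that reduced the stress-induced luciferase reporter signal by more than about 70% of percent inhibition, limit read from the data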;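 further: 0% = tunicamycin plus vehicle and 100% = wells without tunicamycin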
Active calls of the source: *; · = not tested or not shown. Only some compounds are listed: those with a hit (about 5.6% of all), similar ones and a draw of the others.

SMILES	UPR CHOP act	MPTP inh	GRIN3A LBD mod	aDG glyco up	UPR XBP1 act	CHOP inhibitor
O=C(Nc1cccc(S(=O)(=O)NC2=NCCC2)c1)c1cn(-c2ccccc2)nc1-c1ccc(F)cc1	3	0	12*	-1	2	·
COc1cc(/C=N/N=C2\CC3CCC2(C)C3(C)C)ccc1O (centres undefined)	1	-2	3	0	-1	77*
COc1cccc(NC(=O)Nc2ccc3nc(C)c(C)nc3c2)c1	4	0	28*	0	2	·
CCCCNC(=S)N(C)/N=C/c1ccccc1F	0	0	-1	0	-4	77*
COc1ccc(S(=O)(=O)N2CCOCC2)cc1NC(=O)c1ccc(=O)[nH]c1	0	-2	0	0	-2	·
O=S1(=O)CCOCCCN1Cc1ccccc1Br	1	-2	1	0	0	·
COCOCCn1cc(CN2CCS(=O)(=O)N(Cc3ccc(-c4ccc(OC)c(OC)c4)cc3)C(C)C2=O)nn1 (centres undefined)	·	0	·	0	·	·
CCOc1ccc(OCCC(=O)N(CCC2=CCCCC2)c2c(N)n(Cc3ccccc3)c(=O)[nH]c2=O)cc1	4	-1	1	0	1	·
C[C@H]1CN(S(=O)(=O)c2c(F)cccc2F)CCN1S(=O)(=O)c1ccc2c(c1)OCCO2	0	-1	11*	0	-4	·
NS(=O)(=O)c1ccc(CNC(=S)NCc2ccc(F)cc2)cc1	-2	0	2	0	-2	·
COc1ccc(NC(=O)Nc2ccc3oc(C)nc3c2)cc1	5	1	25*	0	4	-26
O=C(CN1CCN(c2ccccc2)CC1)Nc1cccc(C(F)(F)F)c1	-2	0	0	0	0	79*
CC(/C=C/c1ccc(O)cc1)=NNc1ccccc1	·	0	9	0	·	·
Cn1cc(C(=O)N/N=C/c2ccc([N+](=O)[O-])cc2)c2ccccc21	0	4	28*	0	2	68
CC1=Nc2ccccc2/C1=C/c1nc(-c2ccc(C)s2)oc1O	-1	4	20*	0	-2	4
O=c1[nH]c(C2C3CC4CC(C3)CC2C4)nc2ccccc12 (centres undefined)	-1	8	-10	0	-1	73*
Cc1ccc(SCCN2CCC(O)CCC2=O)cc1 (centres undefined)	-1	1	-1	0	6	·
O=C(COc1cc(Cl)c(Cl)cc1Cl)Nc1ccc([N+](=O)[O-])cc1Cl	5	1	10*	0	-1	4
O=C(c1ccccc1)c1ccc(N2CCN(C(=O)c3ccc(F)cc3F)CC2)c(F)c1	·	4	·	1	·	·
CN(C)C(CNc1ncnc2ccccc12)c1c(F)cccc1Cl (centres undefined)	0	0	3	0	-5	·
O=C1CNC(=S)N1Cc1ccc(F)cc1	-1	1	72*	0	-2	·
Cc1ccc(OCc2ccc(C(=O)Nc3c(C)nn(Cc4c(F)c(F)c(F)c(F)c4F)c3C)o2)c([N+](=O)[O-])c1	4	2	-15	4.0*	0	60
C[C@H](CO)N1C[C@H](C)[C@@H](CN(C)C(=O)Nc2ccc(C(F)(F)F)cc2)Oc2c(NC(=O)Nc3ccc4c(c3)OCO4)cccc2C1=O	2	-2	4	0	-1	·
O=C(CSCc1ccc(Cl)cc1)N/N=C/c1c(Cl)cccc1Cl	·	3	-9	1	·	92*
Cc1c(Cl)cccc1NC(=S)NCCC(C)C	-1	-3	-1	0	-2	69
SMILES	UPR CHOP act	MPTP inh	GRIN3A LBD mod	aDG glyco up	UPR XBP1 act	CHOP inhibitor
Cc1cc(NC(=O)c2cc3n(n2)C(C(F)(F)F)CC(c2ccco2)N3)n(-c2ccccc2)n1 (centres undefined)	-1	-2	0	0	-3	76*
Cc1c(Cl)c(=O)n2c(=O)c(Cl)c(C)n12	-1	0	0	0	-2	32
CC1CC(C)(C)N2C(=O)C3(Nc4ccccc4S3)c3cccc1c32 (centres undefined)	-1	2	2	0	-2	91*
Cc1ccc(Cl)cc1N1CCN(C(=O)c2cn(C)c(=O)c3c2c2ccccc2n3C)CC1	1	-3	-9	1	3	79*
CCOCCn1c(CN(Cc2ccccc2)Cc2ccccc2)nc2c1c(=O)n(C)c(=O)n2C	2	1	-2	0	2	80*
COC(=O)[C@H](CCSC)NC(=O)Nc1cccc(Br)c1	1	4	17*	0	-5	16
O=C(CNc1cccc2ccccc12)N/N=C/c1ccc[nH]1	4	3	-7	0	0	1
Cc1ccc(NC(=O)NNC(=O)c2snnc2C)cc1	0	-2	-2	0	1	13
COCCCNC(=O)c1ccc(Cn2c(=O)c3ccccc3n(Cc3cc(C)ccc3C)c2=O)cc1	3	0	2	0	0	3
Cc1ccc2[nH]c(=O)c(CN(Cc3ccc4c(c3)OCO4)Cc3nnnn3C3CCCC3)cc2c1	0	0	1	0	-6	72*
CC(C)(CNC(=O)c1ccc(Br)o1)CNC(=O)c1ccc(Br)o1	0	-1	2	0	-1	·
C=CCNC(=S)NNc1nc2c(c(=O)[nH]1)C1(CCCCC1)Cc1ccccc1-2	1	36	7	0	3	93*
O=C(Nc1cccc2ccccc12)c1ccc2sc([C@@H]3O[C@H](CO)[C@H](O)[C@H](O)[C@H]3O)nc2c1	·	0	·	0	·	·
CN(C)c1ccc(C(=O)Nc2ccc(CN3CCS(=O)(=O)CC3)cc2)cc1	4	2	0	0	2	0
COc1cc(C(=O)NCc2ccc(-c3nc4ccccc4o3)cc2)cc(OC)c1OC	4	0	2	0	8	71*
O[C@@H]1CN(Cc2cccs2)[C@@H](c2ccc(Cl)cc2)C[C@H]1n1cc(C2CC2)nn1	·	-1	·	0	·	·
CCOc1ccc(CCNC(=O)Cn2cccc2C(=O)c2ccccc2C)cc1OCC	5	2	-2	0	-1	75*
COc1cc(Cl)c(CNC[C@H]2O[C@@H](n3cnc(C(N)=O)n3)[C@H](O)[C@@H]2O)c(Cl)c1O	·	2	0	0	·	·
